# Data as given in ChEMBL document CHEMBL4118197, “The discovery and preclinical evaluation of BMS-707035, a potent HIV-1 integrase strand transfer inhibitor” (Bioorg Med Chem Lett, 2018).
# Key:
# [1] = molecular target: Human immunodeficiency virus type 1 integrase (Human immunodeficiency virus 1, UniProt Q7ZJM1); experiment: Inhibition of HIV1 integrase strand transfer activity
# [2] = Aqueous solubility of the compound; assay type: physicochemical
# Outline: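 Aqueous solubility measured at pH 2.3, 6.1, 7.3 and 8.5, in µg/mL.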
# [3] = Clearance in Sprague-Dawley rat at 1 mg/kg, iv after 4 hrs; assay type: ADME, organism-based; details: in vivo
# Outline: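 Male Sprague-Dawley rats given 1 mpk IV in PEG400/ethanol (90:10); blood sampled at 5 and 30 min and 1, 2 and 4 h post-dose; clearance from plasma profile.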
# Sequence of Human immunodeficiency virus type 1 integrase (Q7ZJM1 whole entry): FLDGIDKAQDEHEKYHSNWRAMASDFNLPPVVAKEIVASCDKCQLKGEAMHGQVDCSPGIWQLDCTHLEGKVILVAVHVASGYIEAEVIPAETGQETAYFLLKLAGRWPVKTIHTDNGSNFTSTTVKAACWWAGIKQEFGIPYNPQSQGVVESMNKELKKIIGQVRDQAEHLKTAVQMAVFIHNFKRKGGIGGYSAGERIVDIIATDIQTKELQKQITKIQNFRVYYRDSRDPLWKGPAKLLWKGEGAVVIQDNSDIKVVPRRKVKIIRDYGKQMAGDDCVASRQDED
SMILES,IC50 [1] [nM],solubility [2] [µg/mL],clearance [3] [mL/min/kg]
CC1(C)OCCn2c1nc(C(=O)NCc1ccc(F)c(Cl)c1)c(O)c2=O,3,–,–
O=C(NCc1ccc(F)cc1)c1nc2n(c(=O)c1O)CCCC21CCCC1,3,≤ 5,18
O=C(NCc1ccc(F)cc1S(=O)(=O)N1CCOCC1)c1nc2n(c(=O)c1O)CCCC21CCCC1,11,≤ 5,–
CNC(=O)c1cc(F)ccc1CNC(=O)c1nc2n(c(=O)c1O)CCOC2(C)C,11,–,22
